These results are taken from ChEMBL document CHEMBL1126976, “Hybrids of antibiotics inhibiting protein synthesis. Synthesis and biological activity” (1993).

In assay [1] the test system is Staphylococcus aureus. Nature of the assay: The compound was tested for minimum inhibitory concentration required for inhibition of microbial growth in staphylococcus aureus at the Upjohn culture 6685. It counts as functional. In a few lines: (§1)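 Agar dilution in brain heart infusion agar with serial 2-fold compound dilutions. Organisms grown overnight on BHIA at 35 °C aerobically and suspended in TSB to 0.5 McFarland. The suspension is diluted 1:20 and spotted as 1-μL drops (~10^4 CFU). Plates incubated 18 h at 35 °C. MIC is the lowest concentration preventing visible growth.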

Assay [2] concerns Pseudomonas aeruginosa. Nature of the assay: The compound was tested for minimum inhibitory concentration required for inhibition of microbial growth in Pseudomonas aeruginosa at the Upjohn culture 95. It counts as functional. In outline:
as §1

Assay [3] in a line: The compound was tested for minimum inhibitory concentration required for inhibition of microbial growth in Salmonella schottmuelleri. It counts as functional. In outline: as §1
In another assay the test system is Escherichia coli. Nature of the assay: The compound was tested for minimum inhibitory concentration required for inhibition of microbial growth in Escherichia coli at the Upjohn culture. It counts as functional. In a few lines:
as §1

A further assay deals with Enterococcus faecalis. As to the kind of experiment: The compound was tested for minimum inhibitory concentration required for inhibition of microbial growth in Enterococcus faecalis at the Upjohn culture. It counts as functional. In a few lines: as §1
The test system of a further assay is Streptococcus pneumoniae. As to the kind of experiment: The compound was tested for minimum inhibitory concentration required for inhibition of microbial growth in Streptococcus pneumoniae at the Upjohn culture. It counts as functional. In outline: as §1
Assay [4] deals with Staphylococcus aureus. As to the kind of experiment: The compound was tested for minimum inhibitory concentration required for inhibition of microbial growth in staphylococcus aureus at the Upjohn culture 76. It counts as functional. In outline:
as §1

Assay [5] has as its system Staphylococcus aureus. As to the kind of experiment: The compound was tested for minimum inhibitory concentration required for inhibition of microbial growth in staphylococcus aureus at the Upjohn culture 6690. It counts as functional. In outline:
as §1

A further assay has as its system Klebsiella pneumoniae. As to the kind of experiment: The compound was tested for minimum inhibitory concentration required for inhibition of microbial growth in Klebsiella pneumoniae at the Upjohn culture. It counts as functional. In a few lines:
as §1

For assay [6], the system named is Pseudomonas aeruginosa. As to the kind of experiment: The compound was tested for minimum inhibitory concentration required for inhibition of microbial growth in Pseudomonas aeruginosa at the Upjohn culture 6676. It counts as functional. In outline:
as §1

In another assay the test system is Streptococcus pyogenes. As to the kind of experiment: The compound was tested for minimum inhibitory concentration required for inhibition of microbial growth in Streptococcus pyogenes at the Upjohn culture. It counts as functional. In a few lines:
as §1

The test system of assay [7] is Saccharomyces cerevisiae. As to the kind of experiment: The compound was tested for inhibition of Polyphenylalanine synthesis in Saccharomyces cerevisiae ribosome system at concentration of 1*10e-3 M; values are per cent of control.
Assay [8] relates to Saccharomyces cerevisiae. Nature of the assay: The compound was tested for inhibition of Polyphenylalanine synthesis in Saccharomyces cerevisiae ribosome system at concentration of 1*10e-5 M; values are per cent of control.
In assay [9] the test system is Saccharomyces cerevisiae. As to the kind of experiment: The compound was tested for inhibition of Polyphenylalanine synthesis in Saccharomyces cerevisiae ribosome system at concentration of 1*10e-4 M; values are per cent of control.
The species named for assay [10] is Rattus norvegicus. Nature of the assay: The compound was tested for inhibition of Puromycin reaction with hybrid antibiotics in a rat liver ribosome system concentrations of 2*10e-4 M; values are per cent of control.
Assay [11] is filed under the species Rattus norvegicus. Nature of the assay: The compound was tested for inhibition of Puromycin reaction with hybrid antibiotics in a rat liver ribosome system concentrations at 1*10e-3 M; values are per cent of control.
For assay [12], the species on record is Rattus norvegicus. As to the kind of experiment: The compound was tested for inhibition of Puromycin reaction with hybrid antibiotics in a rat liver ribosome system concentrations of 2*10e-4 M; values are per cent of control. The source holds these as a separate data set.
The species entered for assay [13] is Rattus norvegicus. Nature of the assay: The compound was tested for inhibition of Puromycin reaction with hybrid antibiotics in a rat liver ribosome system concentrations at 1*10e-3 M; values are per cent of control. The source holds these as a separate data set.

Molecules are shown by their SMILES. Converted amounts (≈) assume the structure as drawn.

On to `Cc1nc(O)nc(O)c1/C=C/C(=O)NC(CO)C(O)c1ccc([N+](=O)[O-])cc1` (centres undefined), for which the MIC (against Staphylococcus aureus [1]; against Pseudomonas aeruginosa [2]; in [3]; in the assay with Escherichia coli; in the assay on Enterococcus faecalis; in the assay on Streptococcus pneumoniae) was > 400 µg/mL each time. For the same compound, the MIC (in general, the lowest concentration that inhibits growth of the organism) was > 400 µg/mL with Staphylococcus aureus [4]; > 400 µg/mL against Staphylococcus aureus [5]; > 400 µg/mL against Klebsiella pneumoniae; > 400 µg/mL in the assay with Pseudomonas aeruginosa [6]; 50 µg/mL (≈ 128 µM) with Streptococcus pyogenes.

For the compound `O=C(N[C@H](CO)[C@H](O)c1ccc([N+](=O)[O-])cc1)C(Cl)Cl` [CHLORAMPHENICOL], the MIC in the assay on Staphylococcus aureus [1] came to 6.25 µg/mL (≈ 19.3 µM); in the assay with Pseudomonas aeruginosa [2], 100 µg/mL (≈ 309 µM); in assay [3], 6.25 µg/mL (≈ 19.3 µM); with Escherichia coli, 3.12 µg/mL (≈ 9.66 µM); against Enterococcus faecalis, 6.25 µg/mL (≈ 19.3 µM); in the assay on Streptococcus pneumoniae it was 3.12 µg/mL (≈ 9.66 µM). Further, the MIC is 6.25 µg/mL (≈ 19.3 µM) against Staphylococcus aureus [4]; 50 µg/mL (≈ 155 µM) against Staphylococcus aureus [5]; 3.12 µg/mL (≈ 9.66 µM) in the assay with Klebsiella pneumoniae; 200 µg/mL (≈ 619 µM) against Pseudomonas aeruginosa [6]; 3.12 µg/mL (≈ 9.66 µM) in the assay on Streptococcus pyogenes.

As to `CSC1OC(C(NC(=O)C(Cl)Cl)C(C)O)C(O)C(O)C1O` (centres undefined), the minimal inhibitory concentration (MIC) against Staphylococcus aureus [1] is > 400 µg/mL; in the assay with Pseudomonas aeruginosa [2], > 400 µg/mL; in assay [3], > 400 µg/mL; against Escherichia coli, > 400 µg/mL; in the assay with Enterococcus faecalis it was > 400 µg/mL; in the assay with Streptococcus pneumoniae it was 25 µg/mL (≈ 68.6 µM). Moreover, the minimal inhibitory concentration (MIC) with Staphylococcus aureus [4] was 50 µg/mL (≈ 137 µM); against Staphylococcus aureus [5], 50 µg/mL (≈ 137 µM); with Klebsiella pneumoniae it was > 400 µg/mL; against Pseudomonas aeruginosa [6], > 400 µg/mL; with Streptococcus pyogenes, 6.25 µg/mL (≈ 17.2 µM). Moreover, the level, % of control was determined as 96.8% with Saccharomyces cerevisiae [7], 97.3% in the assay on Saccharomyces cerevisiae [8] and 90.9% in the assay with Saccharomyces cerevisiae [9].

Turning to `CSC[S@@+]([O-])CC(CO)NC(=O)/C=C/c1c(C)[nH]c(=O)[nH]c1=O` (some centres undefined), the values for the level, % of control in the assay on Saccharomyces cerevisiae [7], with Saccharomyces cerevisiae [8] and in the assay on Saccharomyces cerevisiae [9] were 15.5%, 44.1% and 30.3%, respectively.

Take `CCC[C@@H]1C[C@@H](C(=O)N[C@@H]([C@H]2O[C@H](SC)[C@H](O)[C@@H](O)[C@H]2O)[C@@H](C)O)N(C)C1` [LINCOMYCIN]: the MIC with Staphylococcus aureus [1] was > 400 µg/mL; in the assay on Pseudomonas aeruginosa [2], > 400 µg/mL; in assay [3], > 800 µg/mL; in the assay with Escherichia coli it was > 400 µg/mL; in the assay on Enterococcus faecalis, 50 µg/mL (≈ 123 µM); against Streptococcus pneumoniae, 0.78 µg/mL (≈ 1.92 µM). The MIC is 0.78 µg/mL (≈ 1.92 µM) in the assay with Staphylococcus aureus [4]; 0.78 µg/mL (≈ 1.92 µM) with Staphylococcus aureus [5]; 400 µg/mL (≈ 984 µM) with Klebsiella pneumoniae; > 400 µg/mL with Pseudomonas aeruginosa [6]; 0.2 µg/mL (≈ 0.492 µM) against Streptococcus pyogenes.

`CSC1OC(C(NC(=O)/C=C/c2c(C)nc(O)nc2O)C(C)O)C(O)C(O)C1O` (centres undefined): the MIC (in the assay on Staphylococcus aureus [1]; against Pseudomonas aeruginosa [2]; in assay [3]; against Escherichia coli; against Enterococcus faecalis; with Streptococcus pneumoniae) was > 400 µg/mL throughout. The minimum inhibitory concentration (MIC) with Staphylococcus aureus [4], against Staphylococcus aureus [5], with Klebsiella pneumoniae, against Pseudomonas aeruginosa [6] and in the assay with Streptococcus pyogenes was > 400 µg/mL throughout. In addition, the level, % of control with Saccharomyces cerevisiae [7] is 93.4%; in the assay listed under Rattus norvegicus [10] it was 90%; with Saccharomyces cerevisiae [8], 101%; in the assay listed under Rattus norvegicus [11], 91%; in the assay on Saccharomyces cerevisiae [9], 97.7%.

With `CCCC1CC(C(=O)NC(CO)C(O)c2ccc([N+](=O)[O-])cc2)N(C)C1` (centres undefined), the MIC against Staphylococcus aureus [1] is 800 µg/mL (≈ 2190 µM); against Pseudomonas aeruginosa [2], > 800 µg/mL; in [3] it was > 800 µg/mL; in the assay on Escherichia coli, > 800 µg/mL; in the assay on Staphylococcus aureus [4] it was 800 µg/mL (≈ 2190 µM); in the assay with Staphylococcus aureus [5], > 800 µg/mL. For the same compound, the MIC came to 800 µg/mL (≈ 2190 µM) against Klebsiella pneumoniae and 200 µg/mL (≈ 547 µM) with Streptococcus pyogenes.

Take `Cc1nc(O)nc(O)c1/C=C/C(=O)N[C@H]1[C@@H](O)[C@H](n2cnc3c(N(C)C)ncnc32)O[C@@H]1CO`: the “level, % of control” value in the assay filed under Rattus norvegicus [12] was determined as 69%; in the assay with Saccharomyces cerevisiae [7], 95.7%; in the assay with Saccharomyces cerevisiae [8], 106%; with Saccharomyces cerevisiae [9] it was 95.8%; in the assay listed under Rattus norvegicus [13], 76%.
